The text below walks through data of ChEMBL document CHEMBL2202988, “D-amino acid based protein arginine deiminase inhibitors: Synthesis, pharmacokinetics, and in cellulo efficacy” (ACS Med Chem Lett, 2012).

Activity calls are given as the source filed them. No cut-off for these calls is given here. Bounds are passed on as bounds.

The test system of data set [1] is MDA-MB-231. As to the kind of experiment: Antiproliferative activity against human MDA-MB-231 cells assessed as decrease in Ki-67 level. The format is functional, cell-based. The procedure, abridged: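 MDA-MB-231 triple-negative breast cancer cells (PAD1-overexpressing) treated at 100, 200 and 400 μM. Ki-67 levels assessed 96 h after administration. Tunicamycin served as the positive control for cell cycle arrest.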

A short description of data set [2]: Drug level in C57Bl/6 mouse serum at 10 mg/kg, ip after 4 hrs by LC-MS/MS analysis. Further details: dose 10 mg/kg, route intraperitoneal. To be noted: read-out: Drug uptake. The format is ADME, organism-based. The procedure, abridged:
(§1)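 Mice dosed by iv (2.5 or 10 mg/kg) or ip (10 mg/kg) injection; serum/plasma drug levels measured over time up to 4 h, plotted as mean levels.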

The nature of data set [3]: Drug level in C57Bl/6 mouse serum at 2.5 mg/kg, iv after 4 hrs by LC-MS/MS analysis. Further details: dose 2.5 mg/kg, route intravenous. To be noted: read-out: Drug uptake. The format is ADME, organism-based. In a few lines:
as §1

Data set [4] is described as follows: Drug level in C57Bl/6 mouse serum at 2.5 mg/kg, iv after 2 hrs by LC-MS/MS analysis. The format is ADME, organism-based. Set-up: dose 2.5 mg/kg, route intravenous. To be noted: read-out: Drug uptake. The procedure, abridged:
as §1

For the next data set, the system named is Liver. Kind of data set: Half life in mouse liver microsomes. In kind it is ADME, Microsome. In a few lines:
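Stability assessed by incubation with murine hepatic microsomes; half-life derived from compound remaining over time.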
A general note: Liver microsomes are vesicles of endoplasmic reticulum, rich in cytochrome P450 enzymes.

Data set [5] deals with MDA-MB-231. Kind of data set: Induction of apoptosis in human MDA-MB-231 cells assessed as increase in caspase-3 activity. In kind it is functional, cell-based. The procedure, abridged: (§2)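 MDA-MB-231 cells given inhibitor at 100, 200 and 400 μM; caspase 3 activity measured 96 h after administration.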
The subject of data set [6] is MDA-MB-231. As to the kind of experiment: Antiproliferative activity against human MDA-MB-231 cells assessed as Ki-67 level at 100 to 400 uM. In kind it is functional, cell-based. In a few lines:
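MDA-MB-231 triple-negative breast cancer cells (PAD1-overexpressing) exposed to inhibitor at 100, 200 and 400 μM; Ki-67 level taken as the proliferation read-out; tunicamycin at increasing amounts served as positive control for cell-cycle arrest.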

Data set [7] has as its system MDA-MB-231. Kind of data set: Cytotoxicity against human MDA-MB-231 cells assessed as decrease in cell number at 400 uM after 96 hrs by trypan blue assay. In kind it is functional, cell-based. In a few lines: (§3)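 MDA-MB-231 breast cancer cells (PAD1-overexpressing) exposed to inhibitor at 100, 200 and 400 μM; percent viability and cell number read 96 h after addition.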

The subject of data set [8] is MDA-MB-231. Kind of data set: Cytotoxicity against human MDA-MB-231 cells assessed as decrease in cell viability at 200 to 400 uM after 96 hrs by trypan blue assay. The format is functional, cell-based. In a few lines:
as §3

The test system of data set [9] is Mus musculus. As to the kind of experiment: Toxicity in po dosed C57BL/6J mouse. In kind it is organism-based. To be noted: in vivo. In a few lines:
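Mice (n = 10 per group) were dosed per os at varying doses up to 150 mg/kg. Percent change in total body weight was tracked to 96 h, along with observable signs of toxicity. MTD was taken as the highest dose causing no weight loss or significant toxicity signs. Weight change was tested for significance (P < 0.05).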

Data set [10] relates to Mus musculus. As to the kind of experiment: Toxicity in C57BL/6J mouse assessed as change in body weight at 5 to 150 mg/kg, po after 1 to 96 hrs. The format is organism-based. Further details: route oral. The note with it: in vivo. The procedure, abridged: (§4)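 Oral dosing of mice (n = 10) at varying doses up to 150 mg/kg; percent change in body weight followed to 96 h, significance at P <0.05.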

Data set [11] has as its system MDA-MB-231. As to the kind of experiment: Induction of apoptosis in human MDA-MB-231 cells assessed as caspase-3 activity at 100 to 400 uM. The format is functional, cell-based. In a few lines:
as §2

Data set [12] relates to MDA-MB-231. Kind of data set: Cytotoxicity against human MDA-MB-231 cells assessed as cell viability at 400 uM after 96 hrs by trypan blue assay. The format is functional, cell-based. The procedure, abridged:
as §3

Data set [13] deals with Mus musculus. Kind of data set: Toxicity in C57BL/6J mouse assessed as bloody stools at 150 mg/kg, po. The format is organism-based. Set-up: dose 150 mg/kg, route oral. To be noted: in vivo. In a few lines: (§5)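 Mice dosed per os at graded levels up to 150 mg/kg; observable physiological signs (shaking, anxiety, hunching, heavy breathing, stool changes, diarrhea) recorded after treatment, with monitoring over the following days.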

Data set [14] deals with Mus musculus. Kind of data set: Toxicity in C57BL/6J mouse assessed as heavy breathing at 150 mg/kg, po after 1 to 4 hrs. The format is organism-based. Set-up: dose 150 mg/kg, route oral. The note with it: in vivo. In a few lines: as §5
Data set [15] has as its system Mus musculus. Kind of data set: Toxicity in C57BL/6J mouse assessed as hunching at 150 mg/kg, po after 1 to 4 hrs. Further details: dose 150 mg/kg, route oral. In kind it is organism-based. The note with it: in vivo. The procedure, abridged:
as §5

Data set [16] concerns Mus musculus. Kind of data set: Drug metabolism in C57Bl/6 mouse at 10 mg/kg, ip measured within 4 hrs by LC-MS/MS analysis. In kind it is ADME, organism-based. Set-up: dose 10 mg/kg, route intraperitoneal. To be noted: in vivo. In a few lines: as §1
The subject of data set [17] is Mus musculus. As to the kind of experiment: Drug metabolism in C57Bl/6 mouse at 10 mg/kg, iv measured within 2 hrs by LC-MS/MS analysis. The format is ADME, organism-based. Set-up: dose 10 mg/kg, route intravenous. To be noted: in vivo. In a few lines:
as §1

The subject of data set [18] is Mus musculus. Kind of data set: Toxicity in C57BL/6J mouse assessed as loss in body weight at 100 to 150 mg/kg, po after 96 hrs. In kind it is organism-based. Set-up: dose 100-150 mg/kg, route oral. The note with it: in vivo. The procedure, abridged: as §4
In data set [19] the test system is Mus musculus. Kind of data set: Toxicity in C57BL/6J mouse assessed as anxiety at 150 mg/kg, po after 1 to 4 hrs. The note with it: in vivo. The format is organism-based. Further details: dose 150 mg/kg, route oral. In a few lines:
as §5

In data set [20] the test system is Mus musculus. Kind of data set: Toxicity in C57BL/6J mouse assessed as occurrence of diarrhea at 150 mg/kg, po after 2 to 3 days. The format is organism-based. Further details: dose 150 mg/kg, route oral. The note with it: in vivo. The procedure, abridged: as §5
Data set [21] relates to Mus musculus. Kind of data set: Toxicity in C57BL/6J mouse assessed as body shaking at 150 mg/kg, po after 1 to 4 hrs. The format is organism-based. Set-up: dose 150 mg/kg, route oral. The note with it: in vivo. In a few lines:
as §5

On to `CC(=O)N[C@H]1[C@@H](O[C@@H]2O[C@H](CC(O)[C@H]3O[C@@H](n4ccc(=O)[nH]c4=O)[C@H](O)[C@@H]3O)[C@H](O)[C@H](O)[C@H]2NC(=O)/C=C/CC(C)C)O[C@H](CO)[C@@H](N)[C@@H]1O` (some centres not stated), for which the result with MDA-MB-231 [1] was Active.

For `N=C(CCl)NCCC[C@@H](NC(=O)c1ccccc1)C(N)=O`, the concentration at 4 h in data set [2] and in [3] was 10 nM in each case. In addition, the concentration at 2 h in data set [4] was determined as 21 nM. In the data set with Liver, this molecule registered a t1/2 of 33 min. The figures for the Activity result in the data set on MDA-MB-231 [5] and in the data set on Mus musculus [10] were “Dose-dependent effect” and “Non-toxic”, respectively. The outcome with MDA-MB-231 [6] was inactive. The outcome with MDA-MB-231 [7] and in the data set on MDA-MB-231 [8] was Active. In addition, the MTD with Mus musculus [9] is > 150 mg/kg.

`N=C(CF)NCCC[C@@H](NC(=O)c1ccccc1C(=O)O)C(N)=O`: the result in the data set on MDA-MB-231 [11], in the data set with MDA-MB-231 [6], in the data set on MDA-MB-231 [12] and in the data set on MDA-MB-231 [7] was inactive. For the same molecule, in the data set on Mus musculus [9], the MTD is > 150 mg/kg. The Activity result in the data set with Mus musculus [10] is recorded as “Non-toxic”.

For `N=C(CCl)NCCC[C@H](NC(=O)c1ccccc1)C(N)=O`, the Activity entry is “Toxic” in the data set with Mus musculus [13]; “Toxic” with Mus musculus [14]; “Toxic” in the data set with Mus musculus [15]; “Dose-dependent effect” with MDA-MB-231 [5]; “Toxic” in the data set on Mus musculus [18]; “Toxic” in the data set on Mus musculus [19]. Moreover, the Activity entry in the data set on Mus musculus [20] and with Mus musculus [21] was “Toxic” in each case. In addition, the Drug metabolism entry with Mus musculus [16] and with Mus musculus [17] was “Active” in each case. Besides, the t1/2 in the data set with Liver turned out to be 37 min. For the same molecule, the outcome in the data set with MDA-MB-231 [6] was inactive. For the same molecule, the result with MDA-MB-231 [7] and with MDA-MB-231 [8] was Active. The molecule also had an MTD in the data set on Mus musculus [9] of 75 mg/kg.
